Measured values reported in ChEMBL document CHEMBL1145479, “Tigecycline Efflux as a Mechanism for Nonsusceptibility in Acinetobacter baumannii” (2007).
Values after ≈ are worked out from the molar mass of the structure shown.

Experiments:
Acinetobacter baumannii [1] = experiment: Antimicrobial activity against Acinetobacter baumannii B46 in presence of efflux pump inhibitor phenyl-arginine-beta-naphthylamide by broth microdilution method; assay type: functional
Acinetobacter baumannii [2] = experiment: Antimicrobial activity against Acinetobacter baumannii C75 by broth microdilution method; assay type: functional
Acinetobacter baumannii [3] = experiment: Antimicrobial activity against Acinetobacter baumannii C75 in presence of efflux pump inhibitor phenyl-arginine-beta-naphthylamide by broth microdilution method; assay type: functional
Acinetobacter baumannii [4] = experiment: Antimicrobial activity against Acinetobacter baumannii A24B after 4 days by broth microdilution method; assay type: functional; details: 96 h
Acinetobacter baumannii [5] = experiment: Antimicrobial activity against Acinetobacter baumannii A24C after 4 days by broth microdilution method; assay type: functional; details: 96 h
Acinetobacter baumannii [6] = experiment: Antimicrobial activity against Acinetobacter baumannii A24D after 4 days by broth microdilution method; assay type: functional; details: 96 h
Acinetobacter baumannii [7] = experiment: Antimicrobial activity against Acinetobacter baumannii A24D after 4 days in presence of efflux pump inhibitor phenyl-arginine-beta-naphthylamide by broth microdilution method; assay type: functional; details: 96 h
Acinetobacter baumannii [8] = experiment: Antimicrobial activity against Acinetobacter baumannii B46 by broth microdilution method; assay type: functional
Acinetobacter baumannii [9] = experiment: Antimicrobial activity against Acinetobacter baumannii D54 by broth microdilution method; assay type: functional
Acinetobacter baumannii [10] = experiment: Antimicrobial activity against Acinetobacter baumannii A24 in presence of efflux pump inhibitor phenyl-arginine-beta-naphthylamide by broth microdilution method; assay type: functional
Acinetobacter baumannii [11] = experiment: Antimicrobial activity against Acinetobacter baumannii A24A after 4 days by broth microdilution method; assay type: functional; details: 96 h
Acinetobacter baumannii [12] = experiment: Antimicrobial activity against Acinetobacter baumannii A24 by broth microdilution method; assay type: functional
Acinetobacter baumannii [13] = experiment: Antimicrobial activity against Acinetobacter baumannii C75 by agar dilution method; assay type: functional
How it was run: (§1)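 Tigecycline MIC first estimated by Etest, then confirmed by agar dilution on Mueller-Hinton II agar. Strains were grown in LB broth.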

Acinetobacter baumannii [14] = experiment: Antimicrobial activity against Acinetobacter baumannii C75 in presence of efflux pump inhibitor phenyl-arginine-beta-naphthylamide by agar dilution method; assay type: functional
Acinetobacter baumannii [15] = experiment: Inhibition of AdeABC efflux pump protein in Acinetobacter baumannii A24 assessed as ethidium bromide accumulation at 100 uM; set-up: scale not given: the % may be the effect or the level left
How it was run: (§2)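 Overnight cells pelleted and resuspended to A600 0.2 in sodium phosphate buffer pH 7.0, with ethidium bromide at 2 μg/ml final. Incubated 420 s, then CCCP (protonophore) added at 100 μM final for a further 180 s. Fluorescence read at ex 530/em 600 nm, cell-only background subtracted, and expressed as percent increase in accumulation after CCCP.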

Acinetobacter baumannii [16] = experiment: Inhibition of AdeABC efflux pump protein in Acinetobacter baumannii D54 assessed as ethidium bromide accumulation at 100 uM; set-up: scale not given: the % may be the effect or the level left; how it was run: as §2
Acinetobacter baumannii [17] = experiment: Inhibition of AdeABC efflux pump protein in Acinetobacter baumannii B46 assessed as ethidium bromide accumulation at 100 uM; set-up: scale not given: the % may be the effect or the level left; how it was run: as §2
Acinetobacter baumannii [18] = experiment: Inhibition of AdeABC multidrug efflux pump in Acinetobacter baumannii C75 assessed as ethidium bromide accumulation at 100 uM; set-up: scale not given: the % may be the effect or the level left; how it was run: as §2
Acinetobacter baumannii [19] = experiment: Inhibition of AdeABC efflux pump protein in Acinetobacter baumannii A24D assessed as ethidium bromide accumulation at 100 uM; set-up: scale not given: the % may be the effect or the level left
How it was run: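 Overnight cells were pelleted and resuspended to A600 0.2 in sodium phosphate buffer, pH 7.0. Ethidium bromide was added at 2 μg/ml final and incubated 420 s. CCCP was then added at 100 μM final for a further 180 s. Fluorescence was read at ex 530 / em 600 nm, with cell-only background subtracted. The value is the percent increase in accumulation after CCCP.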

Acinetobacter baumannii [20] = experiment: Antimicrobial activity against Acinetobacter baumannii A24C after 4 days by agar dilution method; assay type: functional; details: 96 h
How it was run: (§3)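 Fresh cultures were passaged overnight on tigecycline-containing Mueller-Hinton II agar, boiled before inoculation to prevent tigecycline oxidative degradation. […] Inoculum was 0.5 McFarland. Tigecycline MICs were recorded daily by agar dilution.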

Acinetobacter baumannii [21] = experiment: Antimicrobial activity against Acinetobacter baumannii A24D after 4 days by agar dilution method; assay type: functional; details: 96 h; how it was run: as §3
Acinetobacter baumannii [22] = experiment: Antimicrobial activity against Acinetobacter baumannii A24D after 4 days in presence of efflux pump inhibitor phenyl-arginine-beta-naphthylamide by agar dilution method; assay type: functional; details: 96 h
How it was run: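 Tigecycline MIC determined by agar dilution on Mueller-Hinton agar containing PABN, for bacteria from the final day of growth. PABN was dissolved in water as a 25 mg/ml stock and added to agar cooled to 50°C.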

Acinetobacter baumannii [23] = experiment: Antimicrobial activity against Acinetobacter baumannii B46 by agar dilution method; assay type: functional; how it was run: as §1
Acinetobacter baumannii [24] = experiment: Antimicrobial activity against Acinetobacter baumannii B46 in presence of efflux pump inhibitor phenyl-arginine-beta-naphthylamide by agar dilution method; assay type: functional
Acinetobacter baumannii [25] = experiment: Antimicrobial activity against Acinetobacter baumannii D54 by agar dilution method; assay type: functional
How it was run: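 Tigecycline MIC screened by Etest and confirmed by agar dilution on Mueller-Hinton II agar; strains cultivated in LB broth.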

Acinetobacter baumannii [26] = experiment: Antimicrobial activity against Acinetobacter baumannii A24 by agar dilution method; assay type: functional; how it was run: as §1
Acinetobacter baumannii [27] = experiment: Antimicrobial activity against Acinetobacter baumannii A24 in presence of efflux pump inhibitor phenyl-arginine-beta-naphthylamide by agar dilution method; assay type: functional
Acinetobacter baumannii [28] = experiment: Antimicrobial activity against Acinetobacter baumannii A24A after 4 days by agar dilution method; assay type: functional; details: 96 h; how it was run: as §3
Acinetobacter baumannii [29] = experiment: Antimicrobial activity against Acinetobacter baumannii A24B after 4 days by agar dilution method; assay type: functional; details: 96 h; how it was run: as §3

SMILES	MIC (Acinetobacter baumannii [1])	MIC (Acinetobacter baumannii [2])	MIC (Acinetobacter baumannii [3])	MIC (Acinetobacter baumannii [4])	MIC (Acinetobacter baumannii [5])	MIC (Acinetobacter baumannii [6])	MIC (Acinetobacter baumannii [7])	MIC (Acinetobacter baumannii [8])	MIC (Acinetobacter baumannii [9])	MIC (Acinetobacter baumannii [10])	MIC (Acinetobacter baumannii [11])	MIC (Acinetobacter baumannii [12])	further results
CO/N=C(\C(=O)N[C@@H]1C(=O)N2C(C(=O)[O-])=C(C[N+]3(C)CCCC3)CS[C@H]12)c1csc(N)n1 [CEFEPIME]	128 µg/mL	> 256 µg/mL	16 µg/mL	12 µg/mL (≈ 25 µM)	16 µg/mL (≈ 33.3 µM)	16 µg/mL (≈ 33.3 µM)	1 µg/mL	> 256 µg/mL	1.5 µg/mL (≈ 3.12 µM)	3 µg/mL	12 µg/mL (≈ 25 µM)	–	–
CC(C)(O/N=C(\C(=O)N[C@@H]1C(=O)N2C(C(=O)[O-])=C(C[n+]3ccccc3)CS[C@H]12)c1csc(N)n1)C(=O)O [CEFTAZIDIME]	8 µg/mL	192 µg/mL (≈ 351 µM)	8 µg/mL	> 256 µg/mL	> 256 µg/mL	> 256 µg/mL	32 µg/mL	96 µg/mL (≈ 176 µM)	4 µg/mL (≈ 7.32 µM)	96 µg/mL	> 256 µg/mL	> 256 µg/mL	–
O=C(N[C@H](CO)[C@H](O)c1ccc([N+](=O)[O-])cc1)C(Cl)Cl [CHLORAMPHENICOL]	8 µg/mL	32 µg/mL (≈ 99 µM)	8 µg/mL	96 µg/mL (≈ 297 µM)	96 µg/mL (≈ 297 µM)	16 µg/mL (≈ 49.5 µM)	4 µg/mL	32 µg/mL (≈ 99 µM)	0.25 µg/mL (≈ 0.774 µM)	12 µg/mL	96 µg/mL (≈ 297 µM)	16 µg/mL (≈ 49.5 µM)	–
O=C(O)c1cn(C2CC2)c2cc(N3CCNCC3)c(F)cc2c1=O [CIPROFLOXACIN]	128 µg/mL	512 µg/mL (≈ 1550 µM)	256 µg/mL	256 µg/mL (≈ 773 µM)	256 µg/mL (≈ 773 µM)	512 µg/mL (≈ 1550 µM)	128 µg/mL	128 µg/mL (≈ 386 µM)	0.25 µg/mL (≈ 0.754 µM)	128 µg/mL	256 µg/mL (≈ 773 µM)	256 µg/mL (≈ 773 µM)	–
C[C@@H](O)[C@H]1C(=O)N2C(C(=O)O)=C(SCCNC=N)C[C@H]12 [IMIPENEM ANHYDROUS]	0.25 µg/mL	1.5 µg/mL (≈ 5.01 µM)	0.125 µg/mL	0.125 µg/mL (≈ 0.418 µM)	0.19 µg/mL (≈ 0.635 µM)	0.5 µg/mL (≈ 1.67 µM)	0.064 µg/mL	1.5 µg/mL (≈ 5.01 µM)	0.125 µg/mL (≈ 0.418 µM)	0.032 µg/mL	0.125 µg/mL (≈ 0.418 µM)	0.38 µg/mL (≈ 1.27 µM)	–
C[C@@H](O)[C@H]1C(=O)N2C(C(=O)O)=C(S[C@@H]3CN[C@H](C(=O)N(C)C)C3)[C@H](C)[C@H]12 [MEROPENEM]	0.25 µg/mL	4 µg/mL (≈ 10.4 µM)	0.125 µg/mL	0.75 µg/mL (≈ 1.96 µM)	0.75 µg/mL (≈ 1.96 µM)	2 µg/mL (≈ 5.22 µM)	0.094 µg/mL	4 µg/mL (≈ 10.4 µM)	0.25 µg/mL (≈ 0.652 µM)	0.094 µg/mL	0.75 µg/mL (≈ 1.96 µM)	1 µg/mL (≈ 2.61 µM)	–
CN(C)c1ccc(O)c2c1C[C@H]1C[C@H]3[C@H](N(C)C)C(O)=C(C(N)=O)C(=O)[C@@]3(O)C(O)=C1C2=O [MINOCYCLINE]	0.25 µg/mL	2 µg/mL (≈ 4.37 µM)	1 µg/mL	16 µg/mL (≈ 35 µM)	16 µg/mL (≈ 35 µM)	32 µg/mL (≈ 69.9 µM)	8 µg/mL	0.25 µg/mL (≈ 0.546 µM)	0.125 µg/mL (≈ 0.273 µM)	2 µg/mL	12 µg/mL (≈ 26.2 µM)	32 µg/mL (≈ 69.9 µM)	–
CCN1CCN(C(=O)N[C@@H](C(=O)N[C@@H]2C(=O)N3[C@@H]2SC(C)(C)[C@@H]3C(=O)O)c2ccccc2)C(=O)C1=O [PIPERACILLIN]	–	48 µg/mL (≈ 92.7 µM)	8 µg/mL	12 µg/mL (≈ 23.2 µM)	16 µg/mL (≈ 30.9 µM)	24 µg/mL (≈ 46.4 µM)	1 µg/mL	256 µg/mL (≈ 495 µM)	16 µg/mL (≈ 30.9 µM)	3 µg/mL	12 µg/mL (≈ 23.2 µM)	16 µg/mL (≈ 30.9 µM)	–
CN(C)c1cc(NC(=O)CNC(C)(C)C)c(O)c2c1C[C@H]1C[C@H]3[C@H](N(C)C)C(O)=C(C(N)=O)C(=O)[C@@]3(O)C(O)=C1C2=O [TIGECYCLINE]	–	–	–	–	–	–	–	–	–	–	–	–	MIC (Acinetobacter baumannii [13]): 16 µg/mL (≈ 27.3 µM); MIC (Acinetobacter baumannii [14]): 4 µg/mL; Activity (Acinetobacter baumannii [15]): 52%; Activity (Acinetobacter baumannii [16]): 31%; Activity (Acinetobacter baumannii [17]): 115%; Activity (Acinetobacter baumannii [18]): 206%; Activity (Acinetobacter baumannii [19]): 114%; MIC (Acinetobacter baumannii [20]): 6 µg/mL (≈ 10.2 µM); MIC (Acinetobacter baumannii [21]): 24 µg/mL (≈ 41 µM); MIC (Acinetobacter baumannii [22]): 2 µg/mL; MIC (Acinetobacter baumannii [23]): 4 µg/mL (≈ 6.83 µM); MIC (Acinetobacter baumannii [24]): 1 µg/mL; MIC (Acinetobacter baumannii [25]): 0.125 µg/mL (≈ 0.213 µM); MIC (Acinetobacter baumannii [26]): 2 µg/mL (≈ 3.41 µM); MIC (Acinetobacter baumannii [27]): 2 µg/mL; MIC (Acinetobacter baumannii [28]): 2 µg/mL (≈ 3.41 µM); MIC (Acinetobacter baumannii [29]): 2 µg/mL (≈ 3.41 µM)
NC[C@H]1O[C@H](O[C@H]2[C@H](O)[C@@H](O[C@H]3O[C@H](CO)[C@@H](O)[C@H](N)[C@H]3O)[C@H](N)C[C@@H]2N)[C@H](N)C[C@@H]1O [TOBRAMYCIN]	16 µg/mL	16 µg/mL (≈ 34.2 µM)	6 µg/mL	4 µg/mL (≈ 8.56 µM)	6 µg/mL (≈ 12.8 µM)	16 µg/mL (≈ 34.2 µM)	8 µg/mL	24 µg/mL (≈ 51.3 µM)	0.75 µg/mL (≈ 1.6 µM)	3 µg/mL	3 µg/mL (≈ 6.42 µM)	4 µg/mL (≈ 8.56 µM)	–
